Laboratory results reported in ChEMBL document CHEMBL2331160, “Trimeric hemibastadin congener from the marine sponge Ianthella basta” (J Nat Prod, 2013).
Activity calls are given as the source filed them. The rule behind the calls is not given here.

Legend:
Aurora kinase B = Aurora kinase B (Homo sapiens, UniProt Q96GD4); experiment: Inhibition of aurora-B (unknown origin)
Summary of the method: (§1)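 Biochemical (cell-free) assay within a panel of 24 protein kinases. Results reported as IC50 values. Procedure as described in earlier work.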

[1] = target: Hepatocyte growth factor receptor (Homo sapiens, UniProt P08581); experiment: Inhibition of MET (unknown origin); summary of the method: as §1
[2] = target: Mitogen-activated protein kinase kinase kinase 8 (Homo sapiens, UniProt P41279); experiment: Inhibition of COT (unknown origin)
Summary of the method: (§2)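 Biochemical (cell-free) assay using a panel of 24 protein kinases. The read-out was the IC50.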

Focal adhesion kinase 1 = Focal adhesion kinase 1 (Homo sapiens, UniProt Q05397); experiment: Inhibition of FAK (unknown origin); summary of the method: as §1
[3] = target: Casein kinase II subunit alpha (Homo sapiens, UniProt P68400); experiment: Inhibition of CK2-alpha1 (unknown origin); summary of the method: as §1
[4] = target: Cyclin-dependent kinase 4/cyclin D1 (Homo sapiens, UniProt P11802); experiment: Inhibition of CDK4/cyclin-D1 (unknown origin); format: protein-complex assay; summary of the method: as §1
[5] = target: Receptor tyrosine-protein kinase erbB-2 (Homo sapiens, UniProt P04626); experiment: Inhibition of ERBB2 (unknown origin); summary of the method: as §1
Angiopoietin-1 receptor = Angiopoietin-1 receptor (Homo sapiens, UniProt Q02763); experiment: Inhibition of TIE2 (unknown origin); summary of the method: as §1
[6] = target: Cyclin-dependent kinase 2/cyclin A (Homo sapiens, UniProt P24941); experiment: Inhibition of CDK2/cyclin-A (unknown origin); format: protein-complex assay; summary of the method: as §1
[7] = target: RAC-alpha serine/threonine-protein kinase (Homo sapiens, UniProt P31749); experiment: Inhibition of AKT1 (unknown origin); summary of the method: as §1
[8] = target: Vascular endothelial growth factor receptor 3 (Homo sapiens, UniProt P35916); experiment: Inhibition of VEGFR3 (unknown origin); summary of the method: as §1
[9] = target: Epidermal growth factor receptor (Homo sapiens, UniProt P00533); experiment: Inhibition of EGFR (unknown origin); summary of the method: as §1
[10] = target: Insulin-like growth factor 1 receptor (Homo sapiens, UniProt P08069); experiment: Inhibition of IGF1R (unknown origin); summary of the method: as §1
[11] = target: T1, Receptor-type tyrosine-protein kinase FLT3 (Homo sapiens, UniProt P36888); experiment: Inhibition of FLT3 (unknown origin); summary of the method: as §2
T1 sequence (P36888 whole entry): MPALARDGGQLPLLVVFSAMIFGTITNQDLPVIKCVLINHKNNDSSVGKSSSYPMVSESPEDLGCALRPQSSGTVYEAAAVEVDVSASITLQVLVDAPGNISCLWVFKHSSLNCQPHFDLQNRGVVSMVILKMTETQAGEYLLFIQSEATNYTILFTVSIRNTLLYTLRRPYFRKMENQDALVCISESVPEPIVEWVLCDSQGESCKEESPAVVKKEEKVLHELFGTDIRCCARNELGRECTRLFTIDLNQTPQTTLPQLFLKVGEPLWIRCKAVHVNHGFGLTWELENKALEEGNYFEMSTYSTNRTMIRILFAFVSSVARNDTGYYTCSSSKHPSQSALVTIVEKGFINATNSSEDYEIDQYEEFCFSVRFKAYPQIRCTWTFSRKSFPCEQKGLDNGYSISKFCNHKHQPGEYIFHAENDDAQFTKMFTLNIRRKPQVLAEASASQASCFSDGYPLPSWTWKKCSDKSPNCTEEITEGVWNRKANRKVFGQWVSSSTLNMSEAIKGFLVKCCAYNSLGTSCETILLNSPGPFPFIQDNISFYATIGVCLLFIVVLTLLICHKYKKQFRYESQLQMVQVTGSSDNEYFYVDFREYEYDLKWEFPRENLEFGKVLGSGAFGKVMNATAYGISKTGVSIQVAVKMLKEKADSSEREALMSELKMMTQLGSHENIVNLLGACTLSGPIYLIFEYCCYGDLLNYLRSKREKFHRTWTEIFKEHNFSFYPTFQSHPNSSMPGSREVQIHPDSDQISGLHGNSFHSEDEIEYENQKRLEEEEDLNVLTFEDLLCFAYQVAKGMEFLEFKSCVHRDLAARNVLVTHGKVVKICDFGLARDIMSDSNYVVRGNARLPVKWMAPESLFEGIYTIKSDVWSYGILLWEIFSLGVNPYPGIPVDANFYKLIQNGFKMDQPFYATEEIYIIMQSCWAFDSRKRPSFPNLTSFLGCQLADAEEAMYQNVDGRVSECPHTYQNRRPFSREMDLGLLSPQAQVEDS

[12] = target: Proto-oncogene tyrosine-protein kinase Src (Homo sapiens, UniProt P12931); experiment: Inhibition of SRC (unknown origin); summary of the method: as §1
Insulin receptor = Insulin receptor (Homo sapiens, UniProt P06213); experiment: Inhibition of INSR (unknown origin); summary of the method: as §1
[13] = target: T2, Serine/threonine-protein kinase PLK4 (Homo sapiens, UniProt O00444); experiment: Inhibition of SAK (unknown origin); summary of the method: as §1
T2 sequence (O00444 whole entry): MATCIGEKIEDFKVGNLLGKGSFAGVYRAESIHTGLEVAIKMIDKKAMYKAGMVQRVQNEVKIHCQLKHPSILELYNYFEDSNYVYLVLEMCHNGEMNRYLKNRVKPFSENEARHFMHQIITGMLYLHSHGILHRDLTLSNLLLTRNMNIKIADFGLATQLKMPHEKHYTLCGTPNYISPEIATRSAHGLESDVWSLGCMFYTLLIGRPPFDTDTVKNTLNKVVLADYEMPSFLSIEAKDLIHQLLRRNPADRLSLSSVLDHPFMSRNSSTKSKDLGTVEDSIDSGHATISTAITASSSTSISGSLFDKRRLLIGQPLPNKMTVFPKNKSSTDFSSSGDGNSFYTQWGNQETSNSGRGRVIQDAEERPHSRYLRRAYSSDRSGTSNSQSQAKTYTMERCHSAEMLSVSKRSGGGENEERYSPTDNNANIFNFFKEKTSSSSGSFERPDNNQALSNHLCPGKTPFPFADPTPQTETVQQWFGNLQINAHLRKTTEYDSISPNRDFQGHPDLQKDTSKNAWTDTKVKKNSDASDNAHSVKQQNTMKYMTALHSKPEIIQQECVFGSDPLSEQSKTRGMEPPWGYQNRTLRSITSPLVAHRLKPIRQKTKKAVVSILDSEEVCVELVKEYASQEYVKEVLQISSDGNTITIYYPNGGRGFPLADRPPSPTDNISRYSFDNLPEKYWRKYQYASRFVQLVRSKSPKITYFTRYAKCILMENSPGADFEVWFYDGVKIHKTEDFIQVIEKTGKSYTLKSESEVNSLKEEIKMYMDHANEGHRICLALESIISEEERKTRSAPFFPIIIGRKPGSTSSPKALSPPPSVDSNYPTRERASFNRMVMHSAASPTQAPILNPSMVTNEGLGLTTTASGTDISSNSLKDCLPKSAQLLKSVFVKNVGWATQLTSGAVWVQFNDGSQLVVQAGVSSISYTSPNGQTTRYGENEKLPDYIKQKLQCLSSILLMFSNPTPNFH

Aurora kinase A = target: T3, Aurora kinase A (Homo sapiens, UniProt O14965); experiment: Inhibition of aurora-A (unknown origin); summary of the method: as §1
T3 sequence (O14965 whole entry): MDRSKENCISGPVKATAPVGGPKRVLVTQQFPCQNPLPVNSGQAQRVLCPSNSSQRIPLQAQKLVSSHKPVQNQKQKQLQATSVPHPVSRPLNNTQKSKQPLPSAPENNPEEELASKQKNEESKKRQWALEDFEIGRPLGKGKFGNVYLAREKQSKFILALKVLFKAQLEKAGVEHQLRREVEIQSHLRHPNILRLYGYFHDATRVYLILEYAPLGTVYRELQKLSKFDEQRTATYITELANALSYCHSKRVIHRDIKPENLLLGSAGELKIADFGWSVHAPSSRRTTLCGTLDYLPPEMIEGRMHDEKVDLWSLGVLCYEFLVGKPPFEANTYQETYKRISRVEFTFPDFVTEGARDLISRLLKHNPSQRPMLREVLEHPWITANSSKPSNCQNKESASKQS

[14] = target: Vascular endothelial growth factor receptor 2 (Homo sapiens, UniProt P35968); experiment: Inhibition of VEGFR2 (unknown origin); summary of the method: as §1
[15] = target: Serine/threonine-protein kinase PLK1 (Homo sapiens, UniProt P53350); experiment: Inhibition of PLK1 (unknown origin); summary of the method: as §1
[16] = target: Serine/threonine-protein kinase B-raf (Homo sapiens, UniProt P15056, V600E); experiment: Inhibition of B-RAF V600E mutant (unknown origin); summary of the method: as §1
L5178Y = experiment: Cytotoxicity against mouse L5178Y cells assessed as inhibition of cell proliferation by MTT assay; format: functional, cell-based
[17] = target: T4, NUAK family SNF1-like kinase 1 (Homo sapiens, UniProt O60285); experiment: Inhibition of ARK5 (unknown origin); summary of the method: as §1
T4 sequence (O60285 whole entry): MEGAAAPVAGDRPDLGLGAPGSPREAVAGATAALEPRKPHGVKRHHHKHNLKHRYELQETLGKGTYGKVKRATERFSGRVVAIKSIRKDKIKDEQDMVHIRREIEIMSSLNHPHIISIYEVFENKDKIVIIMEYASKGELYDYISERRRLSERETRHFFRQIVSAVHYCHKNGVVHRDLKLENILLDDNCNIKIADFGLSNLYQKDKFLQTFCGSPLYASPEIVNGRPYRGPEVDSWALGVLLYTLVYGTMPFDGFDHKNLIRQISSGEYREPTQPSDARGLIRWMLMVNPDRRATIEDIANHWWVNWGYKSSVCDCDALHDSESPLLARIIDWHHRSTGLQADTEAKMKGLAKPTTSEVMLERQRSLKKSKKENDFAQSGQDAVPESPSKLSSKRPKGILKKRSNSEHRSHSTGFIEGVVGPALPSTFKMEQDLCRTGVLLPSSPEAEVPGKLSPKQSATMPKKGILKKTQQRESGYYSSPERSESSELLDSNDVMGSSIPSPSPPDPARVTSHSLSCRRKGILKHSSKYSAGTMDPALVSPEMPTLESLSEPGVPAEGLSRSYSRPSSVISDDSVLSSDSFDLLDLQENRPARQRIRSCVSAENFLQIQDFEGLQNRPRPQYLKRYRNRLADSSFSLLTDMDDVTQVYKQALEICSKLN

[18] = target: Platelet-derived growth factor receptor beta (Homo sapiens, UniProt P09619); experiment: Inhibition of PDGFR-beta (unknown origin)
Ephrin type-B receptor 4 = Ephrin type-B receptor 4 (Homo sapiens, UniProt P54760); experiment: Inhibition of EPHB4 (unknown origin); summary of the method: as §1

Chain of Aurora kinase B (Q96GD4 whole entry): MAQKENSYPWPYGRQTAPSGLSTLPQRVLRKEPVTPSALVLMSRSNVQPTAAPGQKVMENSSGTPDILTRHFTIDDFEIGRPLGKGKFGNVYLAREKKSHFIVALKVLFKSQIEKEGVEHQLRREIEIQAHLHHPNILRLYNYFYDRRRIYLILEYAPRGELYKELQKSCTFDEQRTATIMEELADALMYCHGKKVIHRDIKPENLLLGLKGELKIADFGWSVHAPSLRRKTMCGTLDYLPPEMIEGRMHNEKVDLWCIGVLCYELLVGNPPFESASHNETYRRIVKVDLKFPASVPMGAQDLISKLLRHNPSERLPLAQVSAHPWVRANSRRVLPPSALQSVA
Chain of Epidermal growth factor receptor (P00533 whole entry): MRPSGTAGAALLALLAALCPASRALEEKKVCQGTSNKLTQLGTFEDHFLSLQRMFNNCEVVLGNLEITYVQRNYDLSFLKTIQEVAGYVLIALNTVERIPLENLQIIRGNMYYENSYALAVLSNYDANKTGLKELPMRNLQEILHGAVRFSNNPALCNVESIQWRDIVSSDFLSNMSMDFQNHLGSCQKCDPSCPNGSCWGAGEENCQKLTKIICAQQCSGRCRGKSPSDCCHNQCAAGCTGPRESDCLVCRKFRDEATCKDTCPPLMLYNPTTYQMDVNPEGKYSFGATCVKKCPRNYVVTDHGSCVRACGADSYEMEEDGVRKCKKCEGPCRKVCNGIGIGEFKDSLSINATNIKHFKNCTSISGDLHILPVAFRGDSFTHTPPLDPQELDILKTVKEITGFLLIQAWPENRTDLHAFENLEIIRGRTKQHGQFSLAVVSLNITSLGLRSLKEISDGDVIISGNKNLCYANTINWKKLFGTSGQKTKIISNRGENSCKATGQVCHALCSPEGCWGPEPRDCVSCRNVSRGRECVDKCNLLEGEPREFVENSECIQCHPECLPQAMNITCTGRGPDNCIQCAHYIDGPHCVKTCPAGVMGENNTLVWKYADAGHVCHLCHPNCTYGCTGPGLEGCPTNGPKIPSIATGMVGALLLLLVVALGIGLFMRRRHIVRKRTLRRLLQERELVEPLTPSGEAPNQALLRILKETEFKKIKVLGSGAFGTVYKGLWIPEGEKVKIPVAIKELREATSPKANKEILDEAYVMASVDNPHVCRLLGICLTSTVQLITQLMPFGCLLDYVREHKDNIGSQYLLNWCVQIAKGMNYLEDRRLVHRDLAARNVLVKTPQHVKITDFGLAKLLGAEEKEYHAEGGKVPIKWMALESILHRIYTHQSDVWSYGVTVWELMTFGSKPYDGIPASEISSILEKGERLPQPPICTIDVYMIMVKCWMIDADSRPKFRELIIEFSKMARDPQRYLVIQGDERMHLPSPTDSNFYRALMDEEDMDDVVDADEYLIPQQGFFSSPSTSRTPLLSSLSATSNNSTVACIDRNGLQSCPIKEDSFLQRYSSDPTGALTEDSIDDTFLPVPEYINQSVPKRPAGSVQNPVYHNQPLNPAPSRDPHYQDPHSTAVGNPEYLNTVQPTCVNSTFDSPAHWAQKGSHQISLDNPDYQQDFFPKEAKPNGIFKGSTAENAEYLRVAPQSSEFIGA
Chain of Mitogen-activated protein kinase kinase kinase 8 (P41279 whole entry): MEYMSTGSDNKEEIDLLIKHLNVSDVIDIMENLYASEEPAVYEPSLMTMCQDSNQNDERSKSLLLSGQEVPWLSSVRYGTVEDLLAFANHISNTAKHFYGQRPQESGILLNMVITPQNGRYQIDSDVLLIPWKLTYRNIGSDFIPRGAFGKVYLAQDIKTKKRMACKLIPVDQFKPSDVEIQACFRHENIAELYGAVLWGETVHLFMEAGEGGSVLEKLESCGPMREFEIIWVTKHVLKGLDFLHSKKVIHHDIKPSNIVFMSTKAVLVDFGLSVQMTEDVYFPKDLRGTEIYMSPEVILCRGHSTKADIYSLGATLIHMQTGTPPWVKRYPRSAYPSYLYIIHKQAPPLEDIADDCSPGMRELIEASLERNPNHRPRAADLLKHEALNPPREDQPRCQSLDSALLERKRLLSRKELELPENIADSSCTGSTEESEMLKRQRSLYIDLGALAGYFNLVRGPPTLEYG
Chain of Receptor tyrosine-protein kinase erbB-2 (P04626 whole entry): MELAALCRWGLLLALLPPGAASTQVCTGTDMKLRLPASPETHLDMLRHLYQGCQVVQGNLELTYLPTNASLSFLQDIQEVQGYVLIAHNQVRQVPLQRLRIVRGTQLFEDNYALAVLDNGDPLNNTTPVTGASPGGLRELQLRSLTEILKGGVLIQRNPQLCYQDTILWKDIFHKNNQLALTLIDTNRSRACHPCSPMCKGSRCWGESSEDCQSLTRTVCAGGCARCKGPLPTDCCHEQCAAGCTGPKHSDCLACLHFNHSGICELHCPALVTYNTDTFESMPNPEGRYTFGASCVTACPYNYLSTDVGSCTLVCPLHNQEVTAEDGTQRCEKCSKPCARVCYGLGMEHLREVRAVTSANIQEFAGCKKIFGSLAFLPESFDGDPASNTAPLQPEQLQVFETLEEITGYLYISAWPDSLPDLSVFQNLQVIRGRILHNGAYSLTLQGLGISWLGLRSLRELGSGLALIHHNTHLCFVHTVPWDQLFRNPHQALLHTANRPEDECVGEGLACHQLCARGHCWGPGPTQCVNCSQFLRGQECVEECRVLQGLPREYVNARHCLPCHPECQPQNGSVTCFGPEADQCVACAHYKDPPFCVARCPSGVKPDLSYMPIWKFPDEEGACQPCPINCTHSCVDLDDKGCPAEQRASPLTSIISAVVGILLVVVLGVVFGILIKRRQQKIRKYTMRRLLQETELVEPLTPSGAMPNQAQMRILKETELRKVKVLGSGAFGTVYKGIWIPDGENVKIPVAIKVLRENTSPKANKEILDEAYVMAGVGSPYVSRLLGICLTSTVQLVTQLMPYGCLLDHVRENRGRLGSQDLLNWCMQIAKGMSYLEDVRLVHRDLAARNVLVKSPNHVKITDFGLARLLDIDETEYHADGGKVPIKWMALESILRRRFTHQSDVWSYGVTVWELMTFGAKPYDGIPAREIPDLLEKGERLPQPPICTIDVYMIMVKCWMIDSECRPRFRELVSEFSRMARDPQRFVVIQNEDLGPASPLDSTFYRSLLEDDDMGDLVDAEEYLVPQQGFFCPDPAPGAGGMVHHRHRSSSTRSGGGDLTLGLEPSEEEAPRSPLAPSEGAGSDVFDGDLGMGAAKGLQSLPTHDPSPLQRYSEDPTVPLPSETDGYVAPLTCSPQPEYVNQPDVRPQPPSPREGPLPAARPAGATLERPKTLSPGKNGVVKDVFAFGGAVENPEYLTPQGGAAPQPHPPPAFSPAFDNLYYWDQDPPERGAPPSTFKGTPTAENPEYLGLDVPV
Chain of Cyclin-dependent kinase 4/cyclin D1 (P11802 whole entry): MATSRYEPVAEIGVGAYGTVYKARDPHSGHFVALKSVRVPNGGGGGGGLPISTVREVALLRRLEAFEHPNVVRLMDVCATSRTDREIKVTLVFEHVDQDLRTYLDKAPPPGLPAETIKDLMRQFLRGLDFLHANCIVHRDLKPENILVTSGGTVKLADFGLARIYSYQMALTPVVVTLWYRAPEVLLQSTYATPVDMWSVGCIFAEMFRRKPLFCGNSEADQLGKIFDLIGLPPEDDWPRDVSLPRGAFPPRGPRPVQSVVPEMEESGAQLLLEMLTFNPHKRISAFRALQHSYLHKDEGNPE
Chain of Cyclin-dependent kinase 4/cyclin D1 (P24385 whole entry, further chain): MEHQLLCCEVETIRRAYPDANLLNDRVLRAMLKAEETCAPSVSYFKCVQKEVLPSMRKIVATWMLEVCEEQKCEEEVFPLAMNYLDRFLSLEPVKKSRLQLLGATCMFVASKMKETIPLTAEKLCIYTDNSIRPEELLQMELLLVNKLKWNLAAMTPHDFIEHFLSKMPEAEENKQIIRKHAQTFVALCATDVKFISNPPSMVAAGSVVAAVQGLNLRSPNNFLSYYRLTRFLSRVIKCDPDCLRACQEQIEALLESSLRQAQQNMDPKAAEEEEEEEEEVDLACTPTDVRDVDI
Chain of Serine/threonine-protein kinase B-raf (P15056 2-766 V600E limits assumed): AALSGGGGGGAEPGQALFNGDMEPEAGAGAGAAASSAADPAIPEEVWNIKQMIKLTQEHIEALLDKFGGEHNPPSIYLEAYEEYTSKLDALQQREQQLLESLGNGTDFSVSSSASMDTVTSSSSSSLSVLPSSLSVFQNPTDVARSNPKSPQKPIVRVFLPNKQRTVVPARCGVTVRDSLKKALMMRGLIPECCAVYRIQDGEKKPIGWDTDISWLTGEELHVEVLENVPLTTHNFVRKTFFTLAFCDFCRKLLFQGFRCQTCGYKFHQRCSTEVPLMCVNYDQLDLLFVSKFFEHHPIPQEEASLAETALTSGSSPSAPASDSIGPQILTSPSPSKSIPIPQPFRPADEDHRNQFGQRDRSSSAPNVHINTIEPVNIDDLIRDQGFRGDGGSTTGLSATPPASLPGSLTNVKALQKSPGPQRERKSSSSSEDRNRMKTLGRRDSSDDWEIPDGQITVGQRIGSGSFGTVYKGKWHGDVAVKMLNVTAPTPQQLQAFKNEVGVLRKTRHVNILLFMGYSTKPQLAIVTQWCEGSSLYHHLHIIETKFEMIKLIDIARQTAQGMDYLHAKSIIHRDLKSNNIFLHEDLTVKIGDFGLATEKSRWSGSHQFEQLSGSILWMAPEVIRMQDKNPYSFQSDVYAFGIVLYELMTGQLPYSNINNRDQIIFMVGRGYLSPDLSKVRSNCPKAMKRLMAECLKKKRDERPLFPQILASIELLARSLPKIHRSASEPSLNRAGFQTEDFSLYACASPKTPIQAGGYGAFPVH
Chain of Casein kinase II subunit alpha (P68400 whole entry): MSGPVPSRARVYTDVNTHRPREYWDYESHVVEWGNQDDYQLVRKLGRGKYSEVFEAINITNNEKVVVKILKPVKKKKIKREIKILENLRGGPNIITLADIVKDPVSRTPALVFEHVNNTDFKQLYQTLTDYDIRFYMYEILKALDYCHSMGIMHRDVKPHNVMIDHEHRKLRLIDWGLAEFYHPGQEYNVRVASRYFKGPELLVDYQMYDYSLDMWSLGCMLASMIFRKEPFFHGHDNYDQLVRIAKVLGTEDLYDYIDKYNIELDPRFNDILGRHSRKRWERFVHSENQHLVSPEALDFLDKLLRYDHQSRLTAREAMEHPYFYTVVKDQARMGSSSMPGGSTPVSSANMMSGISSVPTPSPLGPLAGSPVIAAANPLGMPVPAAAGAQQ

Q: Which results are given for `O=C(NCCc1ccc(O)c(Br)c1)/C(Cc1cc(Br)c(O)c(-c2cc(C/C(=N/O)C(=O)NCCc3ccc(O)c(Br)c3)cc(Br)c2O)c1)=N\O` [BASTADIN 3]?
A: IC50 (Aurora kinase B): 500 nM; IC50 [1]: 1100 nM; IC50 [2]: 1.6 µM; IC50 (Focal adhesion kinase 1): 2.1 µM; IC50 [3]: 4.1 µM; IC50 [4]: 1500 nM; IC50 [5]: 2100 nM; IC50 (Angiopoietin-1 receptor): 800 nM; IC50 [6]: 1600 nM; IC50 [7]: 1900 nM; IC50 [8]: 2.8 µM; IC50 [9]: 1300 nM; IC50 [10]: 2300 nM; IC50 [11]: 2400 nM; IC50 [12]: 1900 nM; IC50 (Insulin receptor): 2.9 µM; IC50 [13]: 4100 nM; IC50 (Aurora kinase A): 100 nM; IC50 [14]: 1200 nM; IC50 [15]: 3.9 µM; IC50 [16]: 2.7 µM; inhibition (L5178Y): inactive; IC50 [17]: 1800 nM

Q: `O=C1NCCc2cc(Br)c(O)c(c2)Oc2c(Br)cc(cc2Br)CCNC(=O)/C(=N/O)Cc2cc(Br)c(O)c(c2)Oc2c(Br)cc(cc2Br)C/C1=N\O` [BASTADIN 6] was tested. Which IC50 (Aurora kinase B) did it give?
A: 2900 nM

Q: What about the IC50 [2] of the same compound?
A: 4.8 µM

Q: What about the IC50 [4] of the same compound?
A: 3600 nM

Q: And the IC50 [5]?
A: 7000 nM

Q: And the IC50 [9]?
A: 2000 nM

Q: What about the IC50 [11] of the same compound?
A: 5300 nM

Q: What about the IC50 (Aurora kinase A) of the same compound?
A: 1700 nM

Q: And the IC50 (L5178Y)?
A: 1.5 µM

Q: What does the source list for `O=C1N/C=C/c2ccc(c(Br)c2)Oc2cc(cc(Br)c2O)CCNC(=O)/C(=N/O)Cc2ccc(c(Br)c2)Oc2cc(cc(Br)c2O)C/C1=N\O` [BASTADIN 7]?
A: IC50 (Aurora kinase B): 2600 nM; IC50 [1]: 2800 nM; IC50 [2]: 3.3 µM; IC50 (Focal adhesion kinase 1): 7.3 µM; IC50 [4]: 2600 nM; IC50 [5]: 2800 nM; IC50 (Angiopoietin-1 receptor): 1800 nM; IC50 [8]: 3.2 µM; IC50 [9]: 1500 nM; IC50 [10]: 1700 nM; IC50 [18]: 10.2 µM; IC50 (Ephrin type-B receptor 4): 7.7 µM; IC50 [11]: 2900 nM; IC50 [12]: 2000 nM; IC50 (Insulin receptor): 4.4 µM; IC50 [13]: 1900 nM; IC50 (Aurora kinase A): 3900 nM; IC50 [14]: 1300 nM; IC50 [16]: 4.4 µM; IC50 (L5178Y): 5.3 µM; IC50 [17]: 3200 nM
